Test results as given in ChEMBL document CHEMBL2384906, “Biological activity, design, synthesis and structure activity relationship of some novel derivatives of curcumin containing sulfonamides” (Eur J Med Chem, 2013).
Values after ≈ are worked out from the molar mass of the structure shown. Active and inactive are the calls of the source. The calls are words filed in the database; no cut-off is given here.

How the values were obtained:
[1] = test system: Mus musculus; experiment: Antiinflammatory activity in mouse assessed as inhibition of carrageenan-induced increase in paw volume at 200 mg/kg administered 1 hr prior to carrageenan challenge measured after 3 hrs relative to control; format: functional
How it was run: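 Mice were fasted 2 h and placed in groups of five. Controls received saline i.p. Phenylbutazone was given at 100 mg/kg i.p., curcumin at 200 mg/kg i.p., and derivatives at 200 mg/kg. After 1 h, 0.1 mL of 1% carrageenan in saline was injected subplantar into the right hind paw. Paw volume was followed by plethysmometer for 3 h, and % inhibition was calculated as (Vc − Vt)/Vc × 100.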

[2] = test system: HCT-116; experiment: Cytotoxicity against human HCT116 cells after 24 hrs by MTT assay; format: functional, cell-based
How it was run: (§1)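 The MTT assay seeded 5 × 10⁴ cells per well and grew them 24 h in RPMI 1640 with compound at 2.5–200 µM. Medium without cells was the blank and adriamycin the positive control. MTT was added for 4 h at 37 °C, formazan was solubilised, and absorbance was read at 570 nm. IC50 is the concentration that cuts viability 50% against untreated cells.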

[3] = test system: QG-56; experiment: Cytotoxicity against human QG56 cells after 24 hrs by MTT assay; format: functional, cell-based; how it was run: as §1
[4] = test system: HeLa; experiment: Cytotoxicity against human HeLa cells after 24 hrs by MTT assay; format: functional, cell-based; how it was run: as §1
[5] = test system: HepG2; experiment: Cytotoxicity against human HepG2 cells after 24 hrs by MTT assay; format: functional, cell-based; how it was run: as §1
[6] = test system: Trichoderma viride; experiment: Antifungal activity against Trichoderma viride MTCC 1107 after 48 hrs; format: functional; details: MTCC 1107, 48 h
[7] = test system: Trichoderma viride; experiment: Antifungal activity against Trichoderma viride MTCC 1107 assessed as zone of inhibition at 20 uM after 48 hrs by disc diffusion method; format: functional
How it was run: (§2)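 Spores from 4-day potato dextrose agar cultures, suspended in sterile water at 1.5 × 10⁵ CFU/mL. 0.2 mL was spread on potato dextrose agar. 5 mm filter-paper discs soaked with test compound were laid on the lawn. Incubation was 48 h at 28 °C, then the inhibition zone was measured in mm. Fluconazole was the positive control and acetone the negative control.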

[8] = test system: Trichoderma viride; experiment: Antifungal activity against Trichoderma viride MTCC 1107 assessed as zone of inhibition at 40 uM after 48 hrs by disc diffusion method; format: functional; details: MTCC 1107, 48 h, read-out: IZ; how it was run: as §2
[9] = test system: Trichoderma viride; experiment: Antifungal activity against Trichoderma viride MTCC 1107 assessed as zone of inhibition at 80 uM after 48 hrs by disc diffusion method; format: functional; details: MTCC 1107, 48 h, read-out: IZ; how it was run: as §2
[10] = test system: Curvularia lunata; experiment: Antifungal activity against Curvularia lunata MTCC 581 after 48 hrs; format: functional; details: MTCC 581, 48 h
[11] = test system: Curvularia lunata; experiment: Antifungal activity against Curvularia lunata MTCC 581 assessed as zone of inhibition at 20 uM after 48 hrs by disc diffusion method; format: functional; how it was run: as §2
[12] = test system: Curvularia lunata; experiment: Antifungal activity against Curvularia lunata MTCC 581 assessed as zone of inhibition at 40 uM after 48 hrs by disc diffusion method; format: functional; details: MTCC 581, 48 h, read-out: IZ; how it was run: as §2
[13] = test system: Aspergillus flavus; experiment: Antifungal activity against Aspergillus flavus MTCC 1021 after 48 hrs; format: functional
[14] = test system: Curvularia lunata; experiment: Antifungal activity against Curvularia lunata MTCC 581 assessed as zone of inhibition at 80 uM after 48 hrs by disc diffusion method; format: functional; details: MTCC 581, 48 h, read-out: IZ; how it was run: as §2
[15] = test system: Aspergillus flavus; experiment: Antifungal activity against Aspergillus flavus MTCC 1021 assessed as zone of inhibition at 80 uM after 48 hrs by disc diffusion method; format: functional; how it was run: as §2
[16] = test system: Aspergillus niger; experiment: Antifungal activity against Aspergillus niger MTCC 1108 after 48 hrs; format: functional
[17] = test system: Aspergillus niger; experiment: Antifungal activity against Aspergillus niger MTCC 1108 assessed as zone of inhibition at 80 uM after 48 hrs by disc diffusion method; format: functional; how it was run: as §2
[18] = test system: Escherichia coli; experiment: Antimicrobial activity against Escherichia coli ATCC 35218 after 24 hrs by broth micro serial dilution method; format: functional; details: ATCC 35218, 24 h
How it was run: (§3)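 This was broth microdilution in autoclaved Mueller-Hinton broth. 150 µL of compound per well was serially diluted […], and 50 µL of test organism was added. Plates were incubated 24 h at 37 °C and optical density was read.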

[19] = test system: Escherichia coli; experiment: Antimicrobial activity against Escherichia coli ATCC 35218 assessed as diameter of inhibition zone at 20 uM after 24 hrs by Kirby -Baur disc diffusion method; format: functional
How it was run: (§4)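 Kirby-Bauer disc diffusion was used. Acetone stocks (160 µM) were serially doubled down to 80, 40 and 20 µM. 4 µL of each went onto 5 mm sterile paper discs, which were dried 30 min at 50 °C. Inoculum was 1.5 × 10⁸ CFU/mL diluted to 3 × 10² CFU/mL, and 50 µL was spread on Mueller-Hinton agar. After 24 h at 37 °C the inhibition-zone diameter was measured. Ciprofloxacin served as positive control.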

[20] = test system: Escherichia coli; experiment: Antimicrobial activity against Escherichia coli ATCC 35218 assessed as diameter of inhibition zone at 40 uM after 24 hrs by Kirby -Baur disc diffusion method; format: functional; how it was run: as §4
[21] = test system: Escherichia coli; experiment: Antimicrobial activity against Escherichia coli ATCC 35218 assessed as diameter of inhibition zone at 80 uM after 24 hrs by Kirby -Baur disc diffusion method; format: functional; details: ATCC 35218, 24 h, read-out: DIZ; how it was run: as §4
[22] = test system: Pseudomonas aeruginosa; experiment: Antimicrobial activity against Pseudomonas aeruginosa ATCC 15499 after 24 hrs by broth micro serial dilution method; format: functional; details: ATCC 15499, 24 h; how it was run: as §3
[23] = test system: Pseudomonas aeruginosa; experiment: Antimicrobial activity against Pseudomonas aeruginosa ATCC 15499 assessed as diameter of inhibition zone at 20 uM after 24 hrs by Kirby -Baur disc diffusion method; format: functional; how it was run: as §4
[24] = test system: Pseudomonas aeruginosa; experiment: Antimicrobial activity against Pseudomonas aeruginosa ATCC 15499 assessed as diameter of inhibition zone at 40 uM after 24 hrs by Kirby -Baur disc diffusion method; format: functional; how it was run: as §4
[25] = test system: Pseudomonas aeruginosa; experiment: Antimicrobial activity against Pseudomonas aeruginosa ATCC 15499 assessed as diameter of inhibition zone at 80 uM after 24 hrs by Kirby -Baur disc diffusion method; format: functional; details: ATCC 15499, 24 h, read-out: DIZ; how it was run: as §4
[26] = test system: Bacillus cereus; experiment: Antimicrobial activity against Bacillus cereus MTCC 7350 after 24 hrs by broth micro serial dilution method; format: functional; details: MTCC 7350, 24 h; how it was run: as §3
[27] = test system: Bacillus cereus; experiment: Antimicrobial activity against Bacillus cereus MTCC 7350 assessed as diameter of inhibition zone at 20 uM after 24 hrs by Kirby -Baur disc diffusion method; format: functional; how it was run: as §4
[28] = test system: Bacillus cereus; experiment: Antimicrobial activity against Bacillus cereus MTCC 7350 assessed as diameter of inhibition zone at 40 uM after 24 hrs by Kirby -Baur disc diffusion method; format: functional; how it was run: as §4
[29] = test system: Bacillus cereus; experiment: Antimicrobial activity against Bacillus cereus MTCC 7350 assessed as diameter of inhibition zone at 80 uM after 24 hrs by Kirby -Baur disc diffusion method; format: functional; details: MTCC 7350, 24 h, read-out: DIZ; how it was run: as §4
[30] = test system: Staphylococcus aureus; experiment: Antimicrobial activity against Staphylococcus aureus ATCC 11632 after 24 hrs by broth micro serial dilution method; format: functional; details: ATCC 11632, 24 h; how it was run: as §3
[31] = test system: Staphylococcus aureus; experiment: Antimicrobial activity against Staphylococcus aureus ATCC 11632 assessed as diameter of inhibition zone at 20 uM after 24 hrs by Kirby -Baur disc diffusion method; format: functional; how it was run: as §4
[32] = test system: Staphylococcus aureus; experiment: Antimicrobial activity against Staphylococcus aureus ATCC 11632 assessed as diameter of inhibition zone at 40 uM after 24 hrs by Kirby -Baur disc diffusion method; format: functional; how it was run: as §4
[33] = test system: Staphylococcus aureus; experiment: Antimicrobial activity against Staphylococcus aureus ATCC 11632 assessed as diameter of inhibition zone at 80 uM after 24 hrs by Kirby -Baur disc diffusion method; format: functional; details: ATCC 11632, 24 h, read-out: DIZ; how it was run: as §4
[34] = test system: Salmonella typhi; experiment: Antimicrobial activity against Salmonella typhi ATCC 23564 after 24 hrs by broth micro serial dilution method; format: functional, Salmonella enterica subsp. enterica serovar Typhi; details: Salmonella enterica, ATCC 23564, 24 h
[35] = test system: Salmonella typhi; experiment: Antimicrobial activity against Salmonella typhi ATCC 23564 assessed as diameter of inhibition zone at 20 uM after 24 hrs by Kirby -Baur disc diffusion method; format: functional; details: Salmonella enterica subsp. enterica serovar Typhi
[36] = test system: Salmonella typhi; experiment: Antimicrobial activity against Salmonella typhi ATCC 23564 assessed as diameter of inhibition zone at 40 uM after 24 hrs by Kirby -Baur disc diffusion method; format: functional; details: Salmonella enterica subsp. enterica serovar Typhi
[37] = test system: Salmonella typhi; experiment: Antimicrobial activity against Salmonella typhi ATCC 23564 assessed as diameter of inhibition zone at 80 uM after 24 hrs by Kirby -Baur disc diffusion method; format: functional, Salmonella enterica subsp. enterica serovar Typhi; details: Salmonella enterica, ATCC 23564, 24 h; read-out: DIZ
[38] = ATCC 35218, 24 h, read-out: DIZ

SMILES | inhibition in vivo at 200 mg/kg [1] | IC50 [2] | IC50 [3] | IC50 [4] | IC50 [5] | MIC [6] | zone of inhibition at 40 µM [8] | zone of inhibition at 80 µM [9] | MIC [10] | zone of inhibition at 40 µM [12] | MIC [13] | zone of inhibition at 80 µM [14] | inhibition zone (IZ) [15] | MIC [16] | inhibition zone (IZ) [17] | MIC [18] | zone of inhibition at 80 µM [21] | MIC [22] | diameter of the inhibition zone (DIZ) [23] | diameter of the inhibition zone (DIZ) [24] | other results
COc1cc(/C=C/c2noc(/C=C/c3ccc(O)c(OC)c3)c2/N=N/c2ccc(S(=O)(=O)Nc3cc(C)on3)cc2)ccc1O | 22.5% | Not Active | Not Active | Not Active | Not Active | > 80 µM | 9 mm | 12 mm | > 80 µM | 9 mm | inactive | 12 mm | inactive | inactive | inactive | > 80 µM | 9 mm | > 80 µM | inactive | inactive | inhibition zone (IZ) [7]: inactive; inhibition zone (IZ) [11]: inactive; diameter of the inhibition zone (DIZ) [19]: inactive; diameter of the inhibition zone (DIZ) [20]: inactive; zone of inhibition at 80 µM [25]: 9 mm; MIC [26]: > 80 µM; diameter of the inhibition zone (DIZ) [27]: inactive; diameter of the inhibition zone (DIZ) [28]: inactive; zone of inhibition at 80 µM [29]: 9 mm; MIC [30]: > 80 µM; diameter of the inhibition zone (DIZ) [31]: inactive; diameter of the inhibition zone (DIZ) [32]: inactive; zone of inhibition at 80 µM [33]: 9 mm
COc1cc(/C=C/c2nn(-c3ccccc3)c(/C=C/c3ccc(O)c(OC)c3)c2/N=N/c2ccc(S(=O)(=O)Nc3cc(C)on3)cc2)ccc1O | 25.8% | Not Active | > 100 µM | 100 µM | Not Active | 40 µM (≈ 28.2 µg/mL) | 11 mm | 13 mm | 80 µM (≈ 56.4 µg/mL) | 11 mm | inactive | 13 mm | inactive | inactive | inactive | > 80 µM | 12 mm | > 80 µM | inactive | inactive | zone of inhibition at 20 µM ([7]; MTCC 1107, 48 h, read-out: IZ): 9 mm; zone of inhibition at 20 µM ([11]; MTCC 581, 48 h, read-out: IZ): 9 mm; zone of inhibition at 20 µM [19, 38]: 9 mm; zone of inhibition at 40 µM [20, 38]: 10 mm; zone of inhibition at 80 µM [25]: 11 mm; MIC [34]: > 80 µM; diameter of the inhibition zone (DIZ) [35]: inactive; diameter of the inhibition zone (DIZ) [36]: inactive; zone of inhibition at 80 µM [37]: 10 mm; MIC [26]: > 80 µM; diameter of the inhibition zone (DIZ) [27]: inactive; diameter of the inhibition zone (DIZ) [28]: inactive; zone of inhibition at 80 µM [29]: 10 mm; MIC [30]: > 80 µM; diameter of the inhibition zone (DIZ) [31]: inactive; diameter of the inhibition zone (DIZ) [32]: inactive; zone of inhibition at 80 µM [33]: 10 mm
